We go through five compounds from ChEMBL document CHEMBL4229411, “Senolytic activity of piperlongumine analogues: Synthesis and biological evaluation” (Bioorg Med Chem, 2018).

For series [1], the target named is T1, Oxidation resistance protein 1 (Homo sapiens) (UniProt Q8N573).
T1 sequence (whole entry): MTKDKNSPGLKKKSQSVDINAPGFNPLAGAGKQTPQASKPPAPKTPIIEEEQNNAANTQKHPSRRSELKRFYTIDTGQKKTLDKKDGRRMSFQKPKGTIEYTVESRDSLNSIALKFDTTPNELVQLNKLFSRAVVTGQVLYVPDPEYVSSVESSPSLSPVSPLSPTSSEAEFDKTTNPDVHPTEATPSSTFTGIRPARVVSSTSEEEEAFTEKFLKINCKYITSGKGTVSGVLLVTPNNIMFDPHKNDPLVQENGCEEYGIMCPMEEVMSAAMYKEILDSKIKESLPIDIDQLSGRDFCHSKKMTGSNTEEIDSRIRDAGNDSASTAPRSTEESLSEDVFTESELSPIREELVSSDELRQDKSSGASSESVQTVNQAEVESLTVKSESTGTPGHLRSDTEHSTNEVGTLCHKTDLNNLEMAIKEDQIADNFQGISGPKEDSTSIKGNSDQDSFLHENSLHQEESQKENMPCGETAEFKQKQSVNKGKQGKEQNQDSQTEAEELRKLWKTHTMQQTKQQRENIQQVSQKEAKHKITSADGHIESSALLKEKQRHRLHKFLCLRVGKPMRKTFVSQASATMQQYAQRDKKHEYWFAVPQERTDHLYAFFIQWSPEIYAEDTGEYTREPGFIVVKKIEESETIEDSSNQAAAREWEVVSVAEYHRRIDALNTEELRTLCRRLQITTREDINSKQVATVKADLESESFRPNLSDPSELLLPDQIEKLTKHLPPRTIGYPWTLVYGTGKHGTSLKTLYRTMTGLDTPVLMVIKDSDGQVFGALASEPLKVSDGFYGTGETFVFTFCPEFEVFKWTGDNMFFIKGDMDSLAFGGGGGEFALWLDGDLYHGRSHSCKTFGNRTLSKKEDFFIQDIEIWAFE
The experiment in a line: Induction of OXR1 degradation in ionizing radiation induced human WI38 senescent cells at 5 uM after 24 hrs by Western blot analysis. In short, it runs like this: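 Cells were lysed in RIPA buffer with EDTA/EGTA and proteins were transferred to PVDF. Membranes were blocked in 5% nonfat milk/TBST and probed overnight at 4 °C for OXR1 and β-actin. Bands were quantified; mean ± SEM, n = 3.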

In series [2] the test system is WI-38. The experiment in a line: Senolytic activity against ionizing radiation induced human WI38 senescent cells assessed as reduction in cell viability by propidium iodide staining based flow cytometry. It counts as functional. In short, it runs like this:
(§1)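 WI-38 fibroblasts were grown in DMEM/10% FBS with penicillin/streptomycin at 37 °C, 5% CO2. Low-passage cells (<25 passages) served as non-senescent controls.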

Series [3] is described as follows: Toxicity in po dosed mouse. It counts as organism-based. The settings on record: in vivo.
The test system of series [4] is WI-38. The experiment in a line: Induction of ROS production in ionizing radiation induced human WI38 senescent cells up to 64 uM after […] by DHR123 dye based flow cytometry. The series is classed as functional, cell-based.
Series [5] deals with WI-38. The experiment in a line: Senolytic activity against non-senescent human WI38 cells assessed as reduction in cell viability by propidium iodide staining based flow cytometry. In short, it runs like this: as §1
A general note: Flow cytometry measures light scatter and fluorescence of single cells or particles in a stream.

The nature of series [6]: Selectivity index, ratio of EC50 for non-senescent human WI38 cells to EC50 for ionizing radiation induced human WI38 senescent cells. It counts as functional, WI-38. The essentials:
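Human WI-38 fibroblasts were grown in DMEM with 10% FBS and penicillin/streptomycin at 37 °C in 5% CO2. Low-passage cells (<25 passages) served as non-senescent controls. Viability was read by flow cytometry.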

Series [7] relates to WI-38. The experiment in a line: Induction of apoptosis in ionizing radiation induced human WI38 senescent cells assessed as live cells at 10 uM after 48 hrs by Annexin V-FITC/propidium iodide staining based flow cytometry (reference value: 87%). The series is classed as functional.
The test system of series [8] is WI-38. The experiment in a line: Induction of apoptosis in ionizing radiation induced human WI38 senescent cells assessed as late apoptotic cells at 10 uM after 48 hrs by Annexin V-FITC/propidium iodide staining based flow cytometry (reference value: […]). The series is classed as functional.
Series [9] concerns WI-38. The experiment in a line: Induction of apoptosis in ionizing radiation induced human WI38 senescent cells assessed as early apoptotic cells at 10 uM after 48 hrs by Annexin V-FITC/propidium iodide staining based flow cytometry (reference value: […]). It counts as functional.
Series [10] concerns WI-38. The experiment in a line: Induction of apoptosis in ionizing radiation induced human WI38 senescent cells assessed as necrotic cells at 10 uM after 48 hrs by Annexin V-FITC/propidium iodide staining based flow cytometry (reference value: […]). The series is classed as functional.

Active and inactive are the calls of the source. No cut-off for these calls is given here.

`C=C1CCN(C(=O)/C=C/c2cc(OC)c(OC)c(OC)c2)C1=O`: the result in series [1] was Active.
As for `COc1cc(/C=C/C(=O)N2CCC=CC2=O)cc(OC)c1OC` [PIPLARTINE], the EC50 (commonly the concentration giving half of the maximal effect) in the series on WI-38 [2] came out at 8 µM; with WI-38 [5], 20.3 µM. Moreover, the MTD in [3] was > 1000 mg/kg. Also, the outcome (in series [1]; in the series on WI-38 [4]) was Active. The “Ratio EC50” value in [6] came out at 2.5.
With `C=C1CCCN(C(=O)/C=C/c2cc(OC)c(OC)c(OC)c2)C1=O`, in series [1], the outcome was Active.
The same measure, in the same setting: as for `C=C1CCCCN(C(=O)/C=C/c2cc(OC)c(OC)c(OC)c2)C1=O`, the entry is “Active”.
Turning to `CC(C)[C@H](NC(=O)c1ccc2ccccc2n1)C(=O)N[C@@H](CC(=O)O)C(=O)COc1c(F)cccc1F`, the Activity was 80.9% in the series with WI-38 [7], 8% in the series on WI-38 [8], 7.7% in the series with WI-38 [9] and 3.4% in the series on WI-38 [10].
